System: BMDM
Assay: Anti-osteoporosis activity in C57BL/6 mouse bone marrow macrophages assessed as inhibition of M-CSF/RANKL-induced osteoclast differentiation supplemented with fresh medium containing compounds every 2 days for 5 measured post-last dose by TRAP staining based assay
Assay type: functional, cell-based
Conditions: C57BL/6, BMDM, 5 days
Summary of the method: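 Mouse (C57BL/6, 6-week) BMMs were plated at 6×10³ cells/well with M-CSF 30 ng/mL overnight, then given complete α-MEM with M-CSF and GST-rRANKL 100 ng/mL plus compound at varied concentrations, refreshed every 2 days. At day 5 cells were fixed in 4% paraformaldehyde and TRAcP-stained; TRAcP+ cells with >3 nuclei were counted.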

Compound	IC50 [nM]
O=C(Nc1nc2ccccc2s1)c1cc2ccccc2c(=O)o1	5130
COc1cccc(OC)c1C(=O)Nc1nc(C)c(C(C)=O)s1	2140
CCOC(=O)c1sc(NC(=O)Cn2cc(-c3ccncc3)nn2)nc1C	120
Cc1csc(NC(=O)Cn2cc(-c3ccc(Cl)cc3)nn2)n1	520
N#Cc1ccc(-c2cn(CC(=O)Nc3nccs3)nn2)cc1	270
CCOC(=O)c1sc(NC(=O)Cn2cc(-c3cccs3)nn2)nc1C	20
CCOC(=O)c1sc(NC(=O)Cn2cc(-c3ccc(F)cc3)nn2)nc1C	660
Cc1cnc(NC(=O)c2ccc3c(c2)OCO3)s1	> 30000
N#Cc1ccc(C(=O)Nc2nccs2)cc1	> 30000
CCOC(=O)c1sc(NC(=O)Cn2cc(-c3ccccc3Cl)nn2)nc1C	130
CCCn1c(=O)c(C(=O)Nc2nccs2)c(O)c2ccccc21	3980
Cc1nc(NC(=O)/C=C/c2ccc3c(c2)OCO3)sc1C	8110
Cc1cc(NC(=O)Cn2cc(-c3ccc(C#N)cc3)nn2)no1	9320
CCCN1C(=O)c2ccc(C(=O)Nc3nccs3)cc2C1=O	10000
C#Cc1ccc(-c2cn(CC(=O)Nc3cc(C)on3)nn2)cc1	> 30000
C#Cc1ccc(-c2cn(CC(=O)Nc3nccs3)nn2)cc1	> 30000
Cc1cc(NC(=O)Cn2cc(-c3cccs3)nn2)no1	> 30000
Cc1ccc(-c2csc(NC(=O)c3ccc(C)o3)n2)cc1	4030
CCOC(=O)c1ccccc1SCC(=O)Nc1nccs1	3980
CCOc1cc(C(=O)Nc2nccs2)cc(OCC)c1OCC	6750
CCOC(=O)c1sc(NC(=O)Cn2cc(-c3ccc(C#N)cc3)nn2)nc1C	310
Cc1ccc(-c2csc(NCc3ccc(C)o3)n2)cc1	1190
O=C(Cn1cc(-c2cccs2)nn1)Nc1nccs1	> 30000
CCOC(=O)c1sc(NC(=O)Cn2cc(-c3ccc([N+](=O)[O-])cc3)nn2)nc1C	1840
CC(C)Oc1ccccc1C(=O)Nc1nccs1	12600
O=C(NCc1ccco1)c1cc2ccccc2c(=O)o1	4240
CCOC(=O)c1sc(NC(=O)Cn2cc(-c3ccc(Cl)cc3)nn2)nc1C	180
Cc1csc(NC(=O)Cn2cc(-c3cccs3)nn2)n1	40

Results, then the compound that gave them:

IC50 [nM]	Compound
> 30000	Cc1cc(NC(=O)Cn2cc(-c3ccc(F)cc3)nn2)no1
> 30000	Cc1csc(NC(=O)Cn2cc(-c3ccc(C(=O)O)cc3)nn2)n1
250	Cc1csc(NC(=O)Cn2cc(-c3cccc(N)c3)nn2)n1
50	O=C(Cn1cc(-c2ccncc2)nn1)Nc1nc2ccccc2s1
1220	Cc1cc(NC(=O)Cn2cc(-c3ccc([N+](=O)[O-])cc3)nn2)no1
21400	O=C(Cn1cc(-c2cccs2)nn1)Nc1nc2ccccc2s1
> 30000	COC(=O)c1ccc(-c2cn(CC(=O)Nc3nc4ccccc4s3)nn2)cc1
> 30000	COc1cccc(-c2cn(-c3ccc(C(F)(F)F)cc3)nc2C(=O)NC2CCCCC2)c1
190	Cc1csc(NC(=O)Cn2cc(-c3ccc([N+](=O)[O-])cc3)nn2)n1
3280	O=C(Cn1cc(-c2ccc([N+](=O)[O-])cc2)nn1)Nc1nc2ccccc2s1
100	Cc1csc(NC(=O)Cn2cc(-c3ccncc3)nn2)n1
190	O=C(Cn1cc(-c2ccc(F)cc2)nn1)Nc1nccs1
> 30000	COc1cccc(-c2cn(-c3ccc(C(F)(F)F)cc3)nc2C(=O)NCCCN(C)C)c1
> 30000	O=C(Cn1cc(-c2cccc(Cl)c2)nn1)Nc1nccs1
1330	COc1ccc(-c2cn(CC(=O)Nc3nc4ccccc4s3)nn2)cc1
> 30000	COC(=O)c1ccc(-c2cn(CC(=O)Nc3cc(C)on3)nn2)cc1
> 30000	COc1ccc(-c2cn(CC(=O)Nc3cc(C)on3)nn2)cc1
250	Cc1csc(NC(=O)Cn2cc(-c3ccc(F)cc3)nn2)n1
130	O=C(Cn1cc(-c2ccc(Cl)cc2)nn1)Nc1nc2ccccc2s1
510	COc1ccc(-c2cn(CC(=O)Nc3nccs3)nn2)cc1

IC50 [nM]	Compound
1240	Cc1csc(NC(=O)Cn2cc(-c3ccccc3Cl)nn2)n1
> 30000	O=C(Cn1cc(-c2ccc(F)cc2)nn1)Nc1nc2ccccc2s1
> 30000	COc1cccc(-c2cn(-c3ccc(C(F)(F)F)cc3)nc2C(=O)N2CCc3ccccc3C2)c1
1270	Nc1cccc(-c2cn(CC(=O)Nc3nccs3)nn2)c1
2330	CCOC(=O)c1sc(NC(=O)Cn2cc(-c3ccc(OC)cc3)nn2)nc1C
1040	O=C(Cn1cc(-c2ccc([N+](=O)[O-])cc2)nn1)Nc1nccs1
> 30000	COC(=O)c1ccc(-c2cn(CC(=O)Nc3nc(C)cs3)nn2)cc1
430	Cc1cc(NC(=O)Cn2cc(-c3ccncc3)nn2)no1
1110	Nc1cccc(-c2cn(CC(=O)Nc3nc4ccccc4s3)nn2)c1
2700	O=C(C1=C(O)C(=O)N(CCCn2ccnc2)[C@@H]1c1cccc(O)c1)c1ccc2c(c1)OCCO2
1910	Cc1cc(NC(=O)Cn2cc(-c3ccc(Cl)cc3)nn2)no1
3890	COc1ccc(-c2cn(CC(=O)Nc3nc(C)cs3)nn2)cc1
> 30000	N#Cc1ccc(-c2cn(CC(=O)Nc3nc4ccccc4s3)nn2)cc1
60	O=C(Cn1cc(-c2ccccc2Cl)nn1)Nc1nccs1
> 30000	Cc1cc(NC(=O)Cn2cc(-c3cccc(Cl)c3)nn2)no1
> 30000	Cc1cc(NC(=O)Cn2cc(-c3ccccc3Cl)nn2)no1
3150	O=C(c1cc2ccccc2s1)N1CCOCC1
1100	O=C(Cn1cc(-c2ccc(Cl)cc2)nn1)Nc1nccs1
> 30000	COc1cccc(-c2cn(-c3ccc(C(F)(F)F)cc3)nc2C(=O)N2CCN(c3ncccn3)CC2)c1
> 30000	O=C(Cn1cc(-c2ccccc2Cl)nn1)Nc1nc2ccccc2s1

Reference: ChEMBL document CHEMBL4304759, “Identifying Novel Anti-Osteoporosis Leads with a Chemotype-Assembly Approach” (J Med Chem, 2019)
